Shown are actives, neighbours in structure and some others; about 3.9% of the full set was active somewhere.
TAAR1 ag: human TAAR1 agonists, primary screen, Fluo-8 calcium fluorescence, CHO RD-HGA16 cells; Trace amine-associated receptor 1 (Homo sapiens), Q96RJ0; vehicle wells 0%, saturating PEA agonist 100%; activation, % at 3 µM; 0.99% of 360,000 active; AID 624467, 2012;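 active = activation above the mean activation of all test compounds in the run plus 3 SD, cut at about 38% in these data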
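Signal – calcium-sensitive Fluo-8 signal, excitation 470-495, emission 515-575 nm · System – RD-HGA16 (CHO) cells co-expressing Gα16 and hTAAR1 · Incubation – 17-24 h seeding, 75 min 37 °C dye, 30 min RT · Compound dosing – 3 µM single concentration · Repeats – no replicates (n 1)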
CHRM1 PAM: human M1 muscarinic receptor positive allosteric modulators, primary screen, CHO-K1 cells, Fluo-8 calcium fluorescence, 1536-well | CHO-K1 hM1, ACh EC20; 0% = ACh EC20, 100% = maximal ACh | 0.088% of 360,000 active | activation, % at 3 µM; in the data active = activation above about 19%, passing the limit was not always enough
CHRM1 antagonist: human M1 muscarinic receptor antagonists, primary screen, CHO-K1 cells, Fluo-8 calcium fluorescence, 1536-well | CHO-K1 hM1, ACh EC80 antagonist | Muscarinic acetylcholine receptor M1 (Homo sapiens), P11229 | 1.3% of 360,000 active | inhibition, % at 3 µM;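 active = percent inhibition above its own plate's cutoff, namely the mean of that plate's compound wells plus 3 SD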;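 note: peak over basal fluorescence ratio during 140 s after agonist addition; 0% = ACh EC80 plus DMSO and 100% = DMSO alone without agonist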
TAAR1 antagonist: human TAAR1 antagonists, primary screen, Fluo-8 calcium fluorescence, CHO RD-HGA16 cells | inhibition, % at 3 µM | antagonist | AID 624466, 2012 | 1.5% of 360,000 active | Trace amine-associated receptor 1 (Homo sapiens), Q96RJ0;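 active = inhibition above a per-plate cutoff, the mean inhibition of test compounds on that plate plus 3 SD, cut at about 49% in these data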;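 note: 0% = DMSO plus EC80 beta-PEA response and 100% = DMSO alone without agonist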
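Test system: hTAAR1-expressing CHO RD-HGA16 cells, Gα16-coupled; Probe or stimulus: EC80 β-phenethylamine stimulus; Compound dosing: single nominal final test compound concentration of 3 µM; Timing: 140 s kinetic read after compound, 140 s after agonist; Signal: Fluo-8 calcium-sensitive fluorescence; Measure: % inhibition of agonist calcium response; Controls: DMSO and EC80 PEA controls.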
CHRM1 agonist: human M1 muscarinic receptor agonists, primary screen, Fluo-8 calcium fluorescence, CHO-K1 cells, HTS | Muscarinic acetylcholine receptor M1 (Homo sapiens), P11229 | CHO-K1 hM1, agonist mode; 0% DMSO, 100% acetylcholine EC100 | activation, % at 3 µM | 0.33% of 360,000 active;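 active = activation above the run's mean compound activation plus 3 SD, cut at about 16% in these data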;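 note: peak over basal fluorescence ratio within a 140 s kinetic read after compound addition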
HTR2A ag: mouse Htr2a agonists via beta-arrestin recruitment, primary screen, cell-based, luminescence. 5-hydroxytryptamine receptor 2A (Mus musculus), P35363. activation, % at 7.6 µM. AID 624169, 2012. CHO-K1 mHTR2A beta-arrestin complementation; percent of 30 µM serotonin response. 0.66% of 360,000 active;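 active = activation above a run cutoff, the mean activation of all tested compounds plus 3 SD, cut at about 14% in these data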;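 note: 0% = plate median of compound wells and 100% = 30 µM serotonin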
Target sequence (P35363 whole entry, looked up): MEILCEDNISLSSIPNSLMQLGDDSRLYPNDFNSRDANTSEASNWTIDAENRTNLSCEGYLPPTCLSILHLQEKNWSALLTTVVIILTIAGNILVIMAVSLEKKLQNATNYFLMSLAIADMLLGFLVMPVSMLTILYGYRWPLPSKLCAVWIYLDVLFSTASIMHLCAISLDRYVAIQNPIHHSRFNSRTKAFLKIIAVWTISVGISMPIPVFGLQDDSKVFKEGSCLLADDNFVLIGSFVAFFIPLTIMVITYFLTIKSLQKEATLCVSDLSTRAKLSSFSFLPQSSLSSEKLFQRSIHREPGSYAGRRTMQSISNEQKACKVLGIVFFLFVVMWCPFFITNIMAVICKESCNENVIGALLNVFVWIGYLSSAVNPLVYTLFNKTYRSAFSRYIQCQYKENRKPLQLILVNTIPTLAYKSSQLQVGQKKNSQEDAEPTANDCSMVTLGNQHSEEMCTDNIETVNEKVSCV
* marks the source's active call; other numbers are inactive results.

Results for COc1ccc(Nc2nc(N)nc(CN3CCC(Cc4ccccc4)CC3)n2)cc1 ?
TAAR1 ag: 2; CHRM1 PAM: -27; CHRM1 antagonist: 33*; TAAR1 antagonist: -12; CHRM1 agonist: -12; HTR2A ag: -5

What do the screens show for `O=C1C(Cl)=C(N2CCCCCC2)C(=O)N1c1ccccc1`?
TAAR1 ag: 3; CHRM1 PAM: -17; CHRM1 antagonist: 36*; TAAR1 antagonist: -3; CHRM1 agonist: -4; HTR2A ag: -6

Results for CCOC(=O)c1c(N=CN(C)C)c2cc([N+](=O)[O-])cnc2n1C ?
TAAR1 ag: 2; CHRM1 PAM: -2; CHRM1 antagonist: 13; TAAR1 antagonist: -28; CHRM1 agonist: 1; HTR2A ag: 1

What do the screens show for `CCOC(=O)CSc1nnc2cc(C)c3ccccc3n12`?
TAAR1 ag: 8; CHRM1 PAM: 19*; CHRM1 antagonist: -13; TAAR1 antagonist: 0; CHRM1 agonist: -4; HTR2A ag: 0

How did Cc1nc(N2CCN(c3ccccc3)CC2)nc2c1C(=O)CC(C)C2 (stereo not drawn) do in these assays?
TAAR1 ag: 13; CHRM1 PAM: -2; CHRM1 antagonist: -5; TAAR1 antagonist: 2; CHRM1 agonist: -2; HTR2A ag: 3

What do the screens show for `C=CC[C@H](CC(=O)N(CCO)Cc1ccccc1)C(=O)NC[C@@H](OC(=O)[C@@H](CC=C)Cc1ccc(F)cc1)c1ccccc1`?
TAAR1 ag: 11; CHRM1 PAM: -7; CHRM1 antagonist: 20; TAAR1 antagonist: 56*; CHRM1 agonist: -3; HTR2A ag: -2

What do the screens show for `O=C(c1cc([N+](=O)[O-])ccc1N1CCOCC1)N1CCN(S(=O)(=O)c2ccc(F)cc2)CC1`?
TAAR1 ag: 4; CHRM1 PAM: -9; CHRM1 antagonist: 28*; TAAR1 antagonist: -7; CHRM1 agonist: -2; HTR2A ag: 1

What do the screens show for `CC(OC(=O)CNC(=O)c1ccc2ccccc2c1)C(=O)N(C)C1CCCCC1` (stereo not drawn)?
TAAR1 ag: 1; CHRM1 PAM: 6; CHRM1 antagonist: -5; TAAR1 antagonist: -14; CHRM1 agonist: 0; HTR2A ag: 3

How did COc1ccc(C(=O)/C=C/c2ccc(N(C)C)cc2)c(OC)c1 do in these assays?
TAAR1 ag: 73*; CHRM1 PAM: -20; CHRM1 antagonist: 53*; TAAR1 antagonist: 52*; CHRM1 agonist: 69*; HTR2A ag: 6

What do the screens show for `COc1cccc(/C=N/NC(=O)c2nc(-c3ccccc3)cc(-c3ccccc3)n2)c1`?
TAAR1 ag: 8; CHRM1 PAM: 1; CHRM1 antagonist: -9; TAAR1 antagonist: 10; CHRM1 agonist: -3; HTR2A ag: -5

What do the screens show for `O=C(COC(=O)c1ccc(S(=O)(=O)N2CCCCC2)cc1)Nc1ccccc1Cl`?
TAAR1 ag: 1; CHRM1 PAM: 3; CHRM1 antagonist: -1; TAAR1 antagonist: 2; CHRM1 agonist: -6; HTR2A ag: 0

Results for CCCCNc1ncnc2sc3c(c12)CCN(CCC)C3 ?
TAAR1 ag: 4; CHRM1 PAM: -4; CHRM1 antagonist: 1; TAAR1 antagonist: -16; CHRM1 agonist: -11; HTR2A ag: -3

What do the screens show for `COc1ccc([N+](=O)[O-])cc1NC(=O)c1cncc(Br)c1`?
TAAR1 ag: 2; CHRM1 PAM: 14; CHRM1 antagonist: -4; TAAR1 antagonist: 2; CHRM1 agonist: -7; HTR2A ag: -4

Results for O=[N+]([O-])c1ccc(-c2cnc(SC(c3ccccc3)c3ccccc3)[nH]2)cc1 ?
TAAR1 ag: 0; CHRM1 PAM: -15; CHRM1 antagonist: 26*; TAAR1 antagonist: 38; CHRM1 agonist: -7; HTR2A ag: -5

Results for COc1ccc(-c2cc(C(=O)OCC(=O)N3CCCCC3)c3ccccc3n2)cc1OC ?
TAAR1 ag: 9; CHRM1 PAM: -10; CHRM1 antagonist: 6; TAAR1 antagonist: 71*; CHRM1 agonist: -4; HTR2A ag: 5

How did COc1ccc(NC(=O)COc2cccnc2[N+](=O)[O-])cc1OC do in these assays?
TAAR1 ag: 1; CHRM1 PAM: 7; CHRM1 antagonist: -7; TAAR1 antagonist: -14; CHRM1 agonist: -6; HTR2A ag: 5

Results for Cc1ccc2nc(NC(=O)C3CCN(S(=O)(=O)c4cc([N+](=O)[O-])ccc4Cl)CC3)sc2c1 ?
TAAR1 ag: 7; CHRM1 PAM: -17; CHRM1 antagonist: 28; TAAR1 antagonist: 27; CHRM1 agonist: -9; HTR2A ag: 5

What do the screens show for `C=C1C(=O)[C@]23C[C@H]1CCC2[C@@]1(C)C(C[C@@H]3O)[C@](C)(C(=O)OC)CC[C@@H]1OC(C)=O` (stereo partly drawn)?
TAAR1 ag: 23; CHRM1 PAM: -23; CHRM1 antagonist: 52*; TAAR1 antagonist: 43; CHRM1 agonist: -6; HTR2A ag: -2

What do the screens show for `CC1(C)CC(=O)C2=C(C1)OC(N)=C(C#N)C2c1cc2c(cc1[N+](=O)[O-])OCO2` (stereo not drawn)?
TAAR1 ag: 7; CHRM1 PAM: -25; CHRM1 antagonist: 38*; TAAR1 antagonist: 5; CHRM1 agonist: -10; HTR2A ag: -6

What do the screens show for `CCOC(=O)c1c(S(=O)(=O)Nc2ccc(C)cn2)c(C)n(C)c1C`?
TAAR1 ag: 7; CHRM1 PAM: 4; CHRM1 antagonist: -7; TAAR1 antagonist: -16; CHRM1 agonist: -2; HTR2A ag: 5

What do the screens show for `Cc1ccc(C(=O)Sc2cccccc2=O)cc1`?
TAAR1 ag: 12; CHRM1 PAM: -3; CHRM1 antagonist: 33*; TAAR1 antagonist: 45; CHRM1 agonist: 2; HTR2A ag: -13

Results for COc1cc(SC)ccc1C(=O)NCCOc1ccc(Cl)cc1 ?
TAAR1 ag: 7; CHRM1 PAM: 7; CHRM1 antagonist: 0; TAAR1 antagonist: 0; CHRM1 agonist: -10; HTR2A ag: -2

Results for CC(=O)c1ccccc1OCCCCN1CCCCC1 ?
TAAR1 ag: 4; CHRM1 PAM: -26; CHRM1 antagonist: 59*; TAAR1 antagonist: 3; CHRM1 agonist: -9; HTR2A ag: -8

What do the screens show for `Cc1cc(C)n(CC(=O)N2c3ccccc3Sc3ccccc32)n1`?
TAAR1 ag: 16; CHRM1 PAM: -22; CHRM1 antagonist: 38*; TAAR1 antagonist: 6; CHRM1 agonist: -6; HTR2A ag: 1

What do the screens show for `CCOc1cccc(CN2CCC(Oc3ccc(C(=O)N4CCCC4)cc3)CC2)c1`?
TAAR1 ag: 0; CHRM1 PAM: -23; CHRM1 antagonist: 49*; TAAR1 antagonist: -22; CHRM1 agonist: -5; HTR2A ag: -5

Results for COC(=O)c1ccc(/C=C/C(=O)OCC(=O)Nc2sccc2C(N)=O)cc1 ?
CHRM1 PAM: -25; CHRM1 antagonist: 47*; CHRM1 agonist: 5; HTR2A ag: 5

From PubChem BioAssay
